In brackets after ≈: the same amount, converted by molar mass. Starred links: 1 amine or outer side, 2 acyl side, 3 side chain; linkers in the order of their positions; H or OH if unused. Non-standard residues stand in square brackets, D forms with d. Residues, ends and D or L forms follow the SMILES beside them. *: point of attachment. X6 = C[C@H](CO[C@H](CC1C[C@H]2CC[C@@H](C1)C2)[C@@H](C)C(=O)[*:2])N[*:1]; X3 = C[C@H](CO[C@H](CC1CC2(CCC2)C1)[C@@H](C)C(=O)[*:2])N[*:1]; X10 = CCCCCC[C@@H](OC[C@@H](CC)N[*:1])[C@@H](C)C(=O)[*:2]; X1 = CCCCCC[C@@H](OC[C@@H](C)N[*:1])[C@@H](C)C(=O)[*:2]; X8 = CCCCCC[C@@H](O[C@@H](C)CN[*:1])[C@@H](C)C(=O)[*:2]; X7 = CCCCCC[C@@H](O[C@H](C)CN[*:1])[C@@H](C)C(=O)[*:2]; X4 = CCCCCCN(CCN[*:1])[C@@H](C)C(=O)[*:2]; Gly(cHept) = N[C@H](C(=O)O)C1CCCCCC1; aThr = C[C@H](O)[C@H](N)C(=O)O; NMeL = CN[C@@H](CC(C)C)C(=O)O; Chg = N[C@H](C(=O)O)C1CCCCC1; NMeNva = CCC[C@H](NC)C(=O)O; hSer = N[C@@H](CCO)C(=O)O; Dap = NC[C@H](N)C(=O)O; Propyl(3-NH2) = NCCC*; X12 = NCC(CN)*; X5 = NCCCNCCC*
Columns and labels:
[1] = Growth inhibition of Staphylococcus aureus USA300
[2] = Stability of the compound in human plasma assessed as parent compound remaining after 24 hrs; assay type: ADME, cell-free; conditions: read-out: Stabilty
In short: (§1)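 Test compound incubated for 24 hour in human, rat or mouse plasma. Stability is reported as the percentage of parent compound remaining.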

Escherichia coli = experiment: Inhibition of LspA in Escherichia coli CFT073imp4213 harboring outer membrane-permeable mutant assessed as inhibition of bacterial growth
In short: (§2)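 Read-out is the minimum inhibitory concentration, reported in µM.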

[3] = Stability of the compound in mouse plasma assessed as parent compound remaining after 24 hrs; assay type: ADME, cell-free; conditions: read-out: Stabilty; in short: as §1
Escherichia coli CFT073 = experiment: Inhibition of LspA in wild type Escherichia coli CFT073 assessed as inhibition of bacterial growth; in short: as §2
[4] = Clearance in iv dosed mouse; assay type: ADME, organism-based; conditions: in vivo
Enterobacter cloacae = experiment: Inhibition of LspA in Enterobacter cloacae assessed as inhibition of bacterial growth
[5] = Protein binding in rat plasma; assay type: ADME, cell-free; conditions: read-out: PPB (converted)
[6] = Protein binding in mouse plasma; assay type: ADME, cell-free; conditions: read-out: PPB (converted)
Acinetobacter baumannii = experiment: Inhibition of LspA in Acinetobacter baumannii assessed as inhibition of bacterial growth
Klebsiella pneumoniae = experiment: Inhibition of LspA in Klebsiella pneumoniae assessed as inhibition of bacterial growth
Pseudomonas aeruginosa = experiment: Inhibition of LspA in Pseudomonas aeruginosa assessed as inhibition of bacterial growth
[7] = Lipophilicity, logD of the compound at pH 7.4; conditions: buffer, pH 7.4, logD
Jurkat = experiment: Cytotoxicity against human Jurkat cells; assay type: cell-based
In short: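 Jurkat cell growth assay. Result reported as antiproliferative EC50.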

[8] = Half life in iv dosed mouse; assay type: ADME, organism-based; conditions: in vivo
[9] = Stability of the compound in rat plasma assessed as parent compound remaining after 24 hrs; assay type: ADME, cell-free; conditions: read-out: Stabilty; in short: as §1
[10] = Clearance in mouse liver microsomes; assay type: ADME, Microsome
In short: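 Intrinsic clearance in rat or mouse liver microsomes, expressed in mL/min/kg.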

| Structure (SMILES) | MIC [1] [µM] | remaining at 24 h [2] [%] | MIC (Escherichia coli) [µM] | remaining at 24 h [3] [%] | MIC (Escherichia coli CFT073) [µM] | logD [7] | further results |
| --- | --- | --- | --- | --- | --- | --- | --- |
| CCCCCC[C@H]1OCCCNC(=O)[C@H]([C@H](C)O)NC(=O)[C@H](CN)NC(=O)[C@H](C2CCCCC2)NC(=O)[C@H](CC(C)C)N(C)C(=O)[C@@H]1C | 100 (≈ 68.1 µg/mL) | 96 | 0.39 (≈ 0.266 µg/mL) | 101 | 12 (≈ 8.17 µg/mL) | – | – |
| CCCCCCN1CCCNC(=O)[C@H]([C@H](C)O)NC(=O)[C@H](CN)NC(=O)[C@H]([C@H](C)CC)NC(=O)[C@H](CC(C)C)N(C)C(=O)[C@@H]1C | > 100 | 101 | 12.5 (≈ 8 µg/mL) | 100 | > 100 | – | – |
| CCCCCC[C@H]1OC[C@@H](C)NC(=O)[C@H]([C@H](C)O)NC(=O)[C@H](CN)NC(=O)[C@H](C2CCCCC2)NC(=O)[C@H](CC(C)C)N(C)C(=O)[C@@H]1C | 71 (≈ 48.3 µg/mL) | 93 | 0.034 (≈ 0.0232 µg/mL) | 94 | 2.9 (≈ 1.97 µg/mL) | – | – |
| CCCCCC[C@H]1O[C@@H](C)CNC(=O)[C@H]([C@H](C)O)NC(=O)[C@H](CN)NC(=O)[C@H](C2CCCCC2)NC(=O)[C@H](CC(C)C)N(C)C(=O)[C@@H]1C (cyclo([Chg][Dap][aThr][X8][NMeL])) | 100 (≈ 68.1 µg/mL) | 91 | 0.1 (≈ 0.0681 µg/mL) | 101 | 12 (≈ 8.17 µg/mL) | – | – |
| CCCCCC[C@H]1OC[C@H](C)NC(=O)[C@H]([C@H](C)O)NC(=O)[C@H](CN)NC(=O)[C@H](C2CCCCC2)NC(=O)[C@H](CC(C)C)N(C)C(=O)[C@@H]1C | 71 (≈ 48.3 µg/mL) | 88 | 1 (≈ 0.681 µg/mL) | 93 | 84 (≈ 57.2 µg/mL) | – | – |
| CCC[C@H]1C(=O)N[C@@H](C2CCCCCC2)C(=O)N[C@@H](CN)C(=O)N[C@@H](COCCCNCCCN)C(=O)N[C@H](C)CO[C@H](CC2C[C@H]3CC[C@@H](C2)C3)[C@@H](C)C(=O)N1C (some centres undefined) (cyclo([Dap]S(X5)[X6][NMeNva][Gly(cHept)])) | 12 (≈ 9.83 µg/mL) | – | – | – | 0.78 (≈ 0.639 µg/mL) | 0.2 | clearance [4]: 68 mL/min/kg; MIC (Enterobacter cloacae): 1.6 µM (≈ 1.31 µg/mL); fraction unbound [5]: 0.026; fraction unbound [6]: 0.004; MIC (Acinetobacter baumannii): 25 µM (≈ 20.5 µg/mL); MIC (Klebsiella pneumoniae): 1.6 µM (≈ 1.31 µg/mL); MIC (Pseudomonas aeruginosa): 12 µM (≈ 9.83 µg/mL); EC50 (Jurkat): > 100 µM; half-life [8]: 2.5 h |
| CCCCCC[C@H]1C(=O)N(C)[C@@H](CC(C)C)C(=O)N[C@@H](C2CCCCC2)C(=O)N[C@@H](CN)C(=O)N[C@@H]([C@H](C)O)C(=O)NCCN1C | 100 (≈ 65.2 µg/mL) | 92 | 0.39 (≈ 0.254 µg/mL) | 81 | 12 (≈ 7.82 µg/mL) | – | – |
| CCC[C@H]1C(=O)N[C@@H](C2CCCCCC2)C(=O)N[C@@H](CN)C(=O)N[C@@H](COCCCNCCCN)C(=O)N[C@H](C)CO[C@H](CC2CC3(CCC3)C2)[C@@H](C)C(=O)N1C (cyclo([Dap]S(X5)[X3][NMeNva][Gly(cHept)])) | 18 (≈ 14.5 µg/mL) | 103 | – | 106 | 1.6 (≈ 1.29 µg/mL) | 0.7 | clearance [4]: 12 mL/min/kg; MIC (Enterobacter cloacae): 3.1 µM (≈ 2.5 µg/mL); fraction unbound [5]: 0.025; fraction unbound [6]: 0.001; remaining at 24 h [9]: 118%; MIC (Acinetobacter baumannii): 50 µM (≈ 40.3 µg/mL); MIC (Klebsiella pneumoniae): 3.1 µM (≈ 2.5 µg/mL); MIC (Pseudomonas aeruginosa): 50 µM (≈ 40.3 µg/mL); CLhep predicted [10]: 53 mL/min/kg; EC50 (Jurkat): > 50 µM; half-life [8]: 4.6 h |
| CCCCCC[C@H]1OC[C@@H](CC)NC(=O)[C@H]([C@H](C)O)NC(=O)[C@H](CN)NC(=O)[C@H](C2CCCCC2)NC(=O)[C@H](CC(C)C)N(C)C(=O)[C@@H]1C (cyclo([Chg][Dap][aThr][X10][NMeL])) | 50 (≈ 34.7 µg/mL) | 101 | 0.024 (≈ 0.0167 µg/mL) | 87 | 2.2 (≈ 1.53 µg/mL) | – | – |
| CCCCCCN1CCNC(=O)[C@H]([C@H](C)O)NC(=O)[C@H](CN)NC(=O)[C@H](C2CCCCC2)NC(=O)[C@H](CC(C)C)N(C)C(=O)[C@@H]1C (cyclo([Chg][Dap][aThr][X4][NMeL])) | > 100 | 95 | 0.5 (≈ 0.326 µg/mL) | 112 | 25 (≈ 16.3 µg/mL) | – | – |
| CCCCCC[C@H]1O[C@H](C)CNC(=O)[C@H]([C@H](C)O)NC(=O)[C@H](CN)NC(=O)[C@H](C2CCCCC2)NC(=O)[C@H](CC(C)C)N(C)C(=O)[C@@H]1C (cyclo([Chg][Dap][aThr][X7][NMeL])) | 100 (≈ 68.1 µg/mL) | 100 | 0.4 (≈ 0.272 µg/mL) | 92 | 35 (≈ 23.8 µg/mL) | – | – |
| CCCCCC[C@H]1OC[C@@H](C)NC(=O)[C@H](CCOCCCN)NC(=O)[C@H](CN)NC(=O)[C@H](C2CCCCCC2)NC(=O)[C@H](CCC)N(C)C(=O)[C@@H]1C (cyclo([Dap][hSer](Propyl(3-NH2))[X1][NMeNva][Gly(cHept)])) | 100 (≈ 73.8 µg/mL) | – | 0.2 (≈ 0.148 µg/mL) | – | 8.8 (≈ 6.49 µg/mL) | 1.7 | – |
| CCCCCC[C@H]1OC[C@@H](C)NC(=O)[C@H](COC(CN)CN)NC(=O)[C@H](CN)NC(=O)[C@H](C2CCCCCC2)NC(=O)[C@H](CCC)N(C)C(=O)[C@@H]1C (cyclo([Dap]S(X12)[X1][NMeNva][Gly(cHept)])) | 50 (≈ 37 µg/mL) | – | 0.55 (≈ 0.406 µg/mL) | – | 3.1 (≈ 2.29 µg/mL) | 1.1 | – |
| CCCCCC[C@H]1OC(=O)CNC(=O)[C@H]([C@H](C)O)NC(=O)[C@H](CN)NC(=O)[C@H](C2CCCCCC2)NC(=O)[C@H](CC(C)C)N(C)C(=O)[C@@H]1C | 50 (≈ 34.7 µg/mL) | – | 0.014 (≈ 0.00973 µg/mL) | – | 1.1 (≈ 0.764 µg/mL) | 3.4 | – |
| CCCCCC[C@H]1OC[C@@H](C)NC(=O)[C@H](COc2ccc(CCN)cc2)NC(=O)[C@H](CN)NC(=O)[C@H](C2CCCCC2)NC(=O)[C@H](CCC)N(C)C(=O)[C@@H]1C | 25 (≈ 19.3 µg/mL) | – | 0.048 (≈ 0.0371 µg/mL) | – | 1.6 (≈ 1.24 µg/mL) | 2.4 | – |
